The source of these data is PubChem BioAssay.

The source made the active and inactive calls.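 How the source made its calls, unless noted: active means NADPH fluorescence slope more negative than the mean of all samples by about 3 SD, 99.7% confidence; inactive means the rest.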

Assay [1] can be described thus: inhibitors of TNFa-induced NFkB p65 translocation, primary screen, imaging, HUVEC, MLSMR starter and 10KST1 sets (AID 438;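 active means inhibition above 20% together with a positive visual image hit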;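 further: compound added about 3h40 before a 20 min TNFalpha stimulation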;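 on inhibition: signal is the nuclear over cytoplasmic p65 intensity ratio per well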). The note with it: HUVEC TNFa-induced p65 nuclear translocation; cell count: measured here: nuclei count (cytotoxicity indicator), at 2.08 µM; inhibition: at 2 µM, stronger effect = higher value, 0% TNFa-plus-vehicle, 100% no-TNFa wells.
Assay [2] in a line: reduction of polyQ htt aggregates in cells – imaging, exon1htt(103Q)mCFP cells, high-content imaging, primary screen (AID 483;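 active means visual image review flags a hit and inhibition of aggregation exceeds 20%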;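 further: compound exposure lasted 3 days before fixation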;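 on nuclei count: percent of the per-plate median nuclei count of sample wells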). The note with it: exon1htt(103Q)mCFP cell line, aggregate imaging, at 2 µM; inhibition of aggregation: stronger effect = higher value; nuclei count: measured here: cell count, toxicity.
A short description of assay [3]: endothelial E-selectin expression blockers – imaging, HUVEC, immunofluorescence, MLSMR starter and 10KST1 sets, primary screen (AID 487;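 active means visually confirmed hit in the image check and inhibition above 20%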;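 on inhibition: signal is fraction of cell area covered by stained E-selectin grains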;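 on nuclei count: 100% = median nuclei count of all wells on the same plate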). The note with it: HUVEC TNFalpha-induced E-selectin immunofluorescence imaging, at 2 µM; inhibition: stronger effect = higher value; nuclei count: measured here: cell number, toxicity.
Assay [4] concerns the target Voltage-gated potassium channel subunit beta-2 (Rattus norvegicus) (UniProt P62483). In words: inhibitors of rat Kvbeta2 reductase activity – biochemical, NADPH fluorescence, primary screen (AID 622;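 active means fluorescence slope higher than the sample average by over 3 SD, cut at about -0.22 in these data, passing the limit was not always enough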;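 further: slope of raw intensity against log time taken from 70 to 1610 s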). The note with it: recombinant KvBeta, 4-cyanobenzaldehyde reduction, at 10 µM, stronger effect = higher value.
For assay [5] the target is unchanged. Description: enhancers of rat Kvbeta2 NADPH turnover – biochemical, NADPH fluorescence, primary screen (AID 623).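 Further: fluorescence intensity change per second fitted from 20 to 320 s.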 The note with it: Recombinant KvBeta, NADPH fluorescence decrease slope, 10 min; at 10 µM; stronger effect = lower value.
For assay [6], the target named is Muscarinic acetylcholine receptor M4 (Homo sapiens) (UniProt P08173). In words: M4-linked GIRK flux change, two-sided – cell-based, HEK293 M4/GIRK, thallium flux, BTC-AM, M4 allosteric agonist project, primary screen (AID 625;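 active means fluorescence slope after compound addition differing from the mean of all tested samples at 99.7% confidence, mostly higher but some lower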;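 further: thallium influx through GIRK channels coupled to M4 in HEK293 cells with BTC-AM dye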). The note with it: at 10 µM, actives lie on both sides. Put shortly:
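Material: M4/GIRK1/GIRK2 stable HEK293 cell line. Medium: pH 7.3 thallium assay buffer. Dosing: single compound concentration, 10 µM final. Schedule: 1 h dye loading, 2 min kinetic read. Measured by: kinetic fluorescence with BTC-AM dye. Read-out: post-addition slope, 15–24 s, of baseline-normalized fluorescence. Benchmarks: carbachol and DMSO controls.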

Assay [7] in a line: blockers of RIG-like receptor reporter activation – cell-based, Sendai virus stimulus, luciferase, 10K MLSCN set, TLR/RLR signaling modifier project, primary screen (AID 602276;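 active means inhibition at or above 50% at 10 µM; inactive means inhibition below 50%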;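 further: firefly luciferase from ISG56 promoter only with Renilla not read in this screen; 0% = Sendai virus plus DMSO and 100% = medium plus DMSO without virus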). The note with it: HEK293 RL24 IRF3 luciferase reporter, at 10 µM, stronger effect = higher value. Background: Reporter assays use an easily measured gene product as a stand-in for the process of interest.
The nature of assay [8]: TLR3 IRF3 reporter activation blockers – cell-based, poly I:C stimulus, luciferase, 10K MLSCN set, primary screen (AID 602277;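 active means inhibition of the reporter signal at or above 50%; inactive means inhibition below 50%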). The note with it: HEK293-TLR3 RL24 IRF3 luciferase reporter, at 10 µM, stronger effect = higher value.
The target of assay [9] is Alpha-2C adrenergic receptor (Homo sapiens) (UniProt P18825). Description: compounds altering alpha2C-coupled GIRK flux – cell-based, HEK293 alpha2C/GIRK1/2, thallium flux, primary screen (AID 624;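 active means fluorescence slope after compound addition differing from the mean of all screened samples at 99.7% confidence, in either direction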;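 further: slope of fluorescence ratio to pre-addition baseline per second over 15 to 24 s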). The note with it: thallium flux BTC fluorescence, at 10 µM, actives lie on both sides.
Sequence of Alpha-2C adrenergic receptor (Homo sapiens) (P18825 whole entry, looked up): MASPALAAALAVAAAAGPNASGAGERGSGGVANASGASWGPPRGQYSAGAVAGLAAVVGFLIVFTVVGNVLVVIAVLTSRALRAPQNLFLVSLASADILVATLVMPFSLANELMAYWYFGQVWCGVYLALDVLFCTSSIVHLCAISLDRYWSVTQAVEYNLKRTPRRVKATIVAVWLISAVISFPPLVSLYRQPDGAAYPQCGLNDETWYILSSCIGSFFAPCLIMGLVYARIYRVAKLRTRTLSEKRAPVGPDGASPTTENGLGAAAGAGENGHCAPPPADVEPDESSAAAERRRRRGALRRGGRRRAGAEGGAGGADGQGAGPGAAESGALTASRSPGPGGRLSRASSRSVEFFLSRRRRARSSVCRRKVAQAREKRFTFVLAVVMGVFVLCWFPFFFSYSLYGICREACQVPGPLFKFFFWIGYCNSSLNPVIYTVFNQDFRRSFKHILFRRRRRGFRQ
A short description of assay [10]: inhibitors of larval lipid processing in zebrafish, primary screen, whole organism, PED6 fluorescence, gall bladder and intestine (AID 686;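 active means a full or partial loss of lipid-probe fluorescence in the fish gall bladder, intestine or both, judged by eye; inactive means no fluorescence loss, or compound toxic to the fish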;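 further: larvae 5 to 7 days old with five fish per well; signal comes from phospholipase A2 cleavage of quenched PED6 carried via bile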). The note with it: Zebrafish larvae PED6 lipid processing, fluorescence scoring; screened at 20 µM (by protocol). Put shortly: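 System: live zebrafish larvae aged 5-7 days, whole organism; measure: graded gall bladder and intestinal fluorescence inhibition per well; incubation: overnight exposure; reagent: ingested quenched lipid PED6 at 100 nM; signal: By-eye fluorescence microscopy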

One may read the inhibition as the change of the read-out against control, counted positive when it falls.

Sequence of Voltage-gated potassium channel subunit beta-2 (Rattus norvegicus) (P62483 whole entry, looked up): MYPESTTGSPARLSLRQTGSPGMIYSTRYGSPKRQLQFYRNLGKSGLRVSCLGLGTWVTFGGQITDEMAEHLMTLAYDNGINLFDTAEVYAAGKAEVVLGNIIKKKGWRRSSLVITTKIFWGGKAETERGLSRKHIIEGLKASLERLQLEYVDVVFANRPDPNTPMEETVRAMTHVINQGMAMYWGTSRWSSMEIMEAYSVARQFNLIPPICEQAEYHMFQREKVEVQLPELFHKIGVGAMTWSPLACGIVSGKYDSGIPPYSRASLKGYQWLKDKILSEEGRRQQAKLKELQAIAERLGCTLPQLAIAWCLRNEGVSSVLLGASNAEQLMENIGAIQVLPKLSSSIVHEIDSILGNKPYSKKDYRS
Sequence of Muscarinic acetylcholine receptor M4 (Homo sapiens) (P08173 whole entry, looked up): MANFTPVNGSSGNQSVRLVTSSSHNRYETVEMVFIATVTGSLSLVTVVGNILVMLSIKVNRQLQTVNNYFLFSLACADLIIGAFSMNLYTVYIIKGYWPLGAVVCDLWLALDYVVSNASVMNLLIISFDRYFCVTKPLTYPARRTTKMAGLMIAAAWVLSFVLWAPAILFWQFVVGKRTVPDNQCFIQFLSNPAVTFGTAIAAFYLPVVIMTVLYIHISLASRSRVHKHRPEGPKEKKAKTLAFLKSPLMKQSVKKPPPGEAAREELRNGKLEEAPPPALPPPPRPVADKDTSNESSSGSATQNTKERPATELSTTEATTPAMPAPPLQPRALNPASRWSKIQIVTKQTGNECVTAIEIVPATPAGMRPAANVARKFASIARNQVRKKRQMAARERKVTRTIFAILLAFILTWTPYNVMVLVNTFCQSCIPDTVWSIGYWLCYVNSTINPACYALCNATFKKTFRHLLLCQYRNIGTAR

Consider `CCOC(=O)C(C)Sc1nc2c(cnn2-c2ccc(C)cc2)c(=O)[nH]1` (configuration not stated), for which, in assay [1], the cell count was 239. Further, the inhibition in [1] was -1.3% (inactive); in assay [3], 11.9% (inactive); in assay [7], 6.58% (inactive); in assay [8] it was 8.01% (inactive). In addition, the inhibition of aggregation in [2] was 6.8% (inactive). In addition, the nuclei count in [2] was found to be 102%; in assay [3] it was 110%. The fluorescence slope in assay [4] is -0.503 (inactive); in assay [6] it was 0.00678 (inactive). For the same molecule, the NADPH fluorescence slope in [5] was 8.8e-05 (inactive).
As for `FC(F)(F)c1nnc2ccc(NCn3nnc4ccccc43)nn12`, in [1], the cell count was 562. The inhibition is -27.6% (inactive) in assay [1], 16.1% (inactive) in assay [3], 12.7% (inactive) in [7] and 3.14% (inactive) in assay [8]. Also, the inhibition of aggregation in [2] was 18.9% (inactive). For the same molecule, the nuclei count stood at 85.2% in assay [2] and 94.1% in assay [3]. The figures for the fluorescence slope in assay [4] and in assay [6] were -0.434 (inactive) and 0.00533 (inactive), respectively. For the same molecule, the NADPH fluorescence slope in assay [5] is 3.1e-05 (inactive).
As for `Cc1ccccc1-c1nc(CN2CCC(C(=O)NCCCN3CCCC3)CC2)c(C)o1`, the cell count in assay [1] came out at 223. Also, the inhibition is 0% (inactive) in [1], 25.4% (inactive) in assay [3], -136% (inactive) in [7] and 56.5% (active) in assay [8]. Besides, in assay [2], the inhibition of aggregation is -91.5% (inactive). The nuclei count in [2] was 101%; in assay [3] it was 94.2%. In addition, the fluorescence slope was -0.553 (inactive) in [4] and 0.00435 (inactive) in [6]. In addition, the NADPH fluorescence slope in [5] is 7.2e-05 (inactive).
Turning to `O=C(O)c1cccc(CN2C(=O)SC(Nc3ccccc3)C2=O)c1` (configuration not stated), the cell count in assay [1] came to 510. The inhibition was 3.6% (inactive) in assay [1], 39.4% (inactive) in assay [3], 8.76% (inactive) in [7] and 18.9% (inactive) in assay [8]. Also, in [2], the inhibition of aggregation is 5.6% (inactive). In addition, the nuclei count in assay [2] and in assay [3] was 108% each time. Besides, the figures for the fluorescence slope in [4] and in assay [6] were -0.405 (inactive) and 0.00521 (inactive), respectively. The NADPH fluorescence slope in assay [5] is 6.9e-06 (inactive).
As for `Cc1n[nH]c(C)c1S(=O)(=O)N1CCCCCC1`, the cell count in [1] came to 355. Further, the inhibition in assay [1] is 1.8% (inactive); in assay [3], -12.3% (inactive); in assay [7], 1.38% (inactive); in assay [8], 25% (inactive). Also, the inhibition of aggregation in assay [2] was -0.3% (inactive). For the same molecule, the figures for the nuclei count in [2] and in assay [3] were 99.2% and 110%, respectively. Besides, the fluorescence slope was -0.488 (inactive) in assay [4] and 0.00614 (inactive) in [6]. The NADPH fluorescence slope in assay [5] is 1.3e-05 (inactive).
As to `COc1ccccc1-n1c(SCC(N)=O)nnc1-c1ccccc1`, the cell count in [1] was determined as 737. Besides, the inhibition was 19.3% (inactive) in [1], -0.4% (inactive) in [3], 13.3% (inactive) in [7] and 23.1% (inactive) in assay [8]. For the same molecule, the inhibition of aggregation in assay [2] was -24.2% (inactive). The figures for the nuclei count in assay [2] and in [3] were 106% and 80.6%, respectively. The fluorescence slope in assay [4] was -0.484 (inactive); in [6], 0.00627 (inactive). The NADPH fluorescence slope in assay [5] is -3.5e-05 (inactive).
With `Cc1cc(S(=O)(=O)N2CCN(c3ncccn3)CC2)ccc1-n1cnnn1`, the cell count in assay [1] came out at 402. Moreover, the values for the inhibition in assay [1], in assay [7] and in assay [8] were 7.9% (inactive), -6.32% (inactive) and 0.356% (inactive), respectively. The inhibition of aggregation in assay [2] was -13.8% (inactive). The nuclei count is 101% in assay [2] and 149% in [3]. Also, in assay [4], the fluorescence slope was -0.393 (inactive). Moreover, the NADPH fluorescence slope in assay [5] was -1e-05 (inactive). Besides, the slope in assay [9] is 0.00528 (inactive). Moreover, the result in [10] was inactive.
`Cc1ccc(CNC(=O)c2coc(=O)c3ccccc23)o1`: in [1], the cell count came to 581. Further, the values for the inhibition in [1], in assay [3] and in assay [8] were 0.6% (inactive), 58.5% (inactive) and 98.4% (active), respectively. Also, in assay [2], the inhibition of aggregation was 4.6% (inactive). In addition, the figures for the nuclei count in assay [2] and in assay [3] were 102% and 55.6%, respectively. Further, the values for the fluorescence slope in [4] and in [6] were -0.445 (inactive) and 0.00482 (inactive), respectively. The NADPH fluorescence slope in assay [5] was -0.000402 (inactive).
In the case of `COc1cccc(C(=O)Nc2ccc(NC(=O)C(C)(C)C)cn2)c1`, the cell count in assay [1] was found to be 444. For the same molecule, the values for the inhibition in [1], in assay [7] and in assay [8] were 9.8% (inactive), 36% (inactive) and 21.1% (inactive), respectively. Further, in [2], the inhibition of aggregation is -12.7% (inactive). Further, the values for the nuclei count in assay [2] and in [3] were 120% and 135%, respectively. For the same molecule, the fluorescence slope in assay [4] is -0.571 (inactive); in assay [6], 0.00623 (inactive). In [5], the NADPH fluorescence slope is -9.6e-06 (inactive).
